Hits are enriched below; roughly 2.7% of the tested compounds scored in any of these assays.
Rpn11 inh – Rpn11 (human) deubiquitinase inhibition; 360,000 compounds, 0.59% hits; inhibition, % at 20 µM; O00487; AID 588493; human 26S proteasome, Ub4-pepOG fluorescence polarization; 20S core pre-blocked with epoxomicin;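 active = inhibition at 20 µM, scaled to each plate's controls, above about 33%, limit read from the data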
TPT1 inh – C. albicans TPT1 enzyme inhibition | recombinant caTPT1, FP RNA substrate dephosphorylation | inhibition, % at 5 µM | 300,000 compounds, 0.81% hits | AID 1962;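 active = inhibition above the mean of all tested compounds plus 3 SD, set per screening campaign, cut at about 24% in these data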;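 note: plate controls were DMSO alone for no effect and ferristatin control at 100 nM for full effect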
NadD block – NadD (S. aureus) enzyme inhibition; inhibition, % at 20 µM; purified NadD enzyme, colorimetric absorbance read-out; 360,000 compounds, 0.78% hits; AID 602399; in the data active = inhibition above about 26%
PP1 inh – blocks human PP1-alpha phosphatase, a PP5 counter-screen; AID 2235; 320,000 compounds, 0.9% hits; purified PP1alpha, OMFP fluorescence; inhibition, % at 6.7 µM; P62136;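 active = inhibition above the mean inhibition of all tested compounds plus 3 SD, computed separately for each screening campaign, cut at about 15% in these data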
HNF4A DNA FP – change in binding of human HNF4 alpha to DNA. P41235. HNF4a-FITC DNA binding, fluorescence polarization, 1 h. activity change, % at 10 µM. 360,000 compounds, 0.3% hits. AID 1224865; in the data active = activity change above about 30%, passing the limit was not always enough
Target sequence (P41235 whole entry, looked up): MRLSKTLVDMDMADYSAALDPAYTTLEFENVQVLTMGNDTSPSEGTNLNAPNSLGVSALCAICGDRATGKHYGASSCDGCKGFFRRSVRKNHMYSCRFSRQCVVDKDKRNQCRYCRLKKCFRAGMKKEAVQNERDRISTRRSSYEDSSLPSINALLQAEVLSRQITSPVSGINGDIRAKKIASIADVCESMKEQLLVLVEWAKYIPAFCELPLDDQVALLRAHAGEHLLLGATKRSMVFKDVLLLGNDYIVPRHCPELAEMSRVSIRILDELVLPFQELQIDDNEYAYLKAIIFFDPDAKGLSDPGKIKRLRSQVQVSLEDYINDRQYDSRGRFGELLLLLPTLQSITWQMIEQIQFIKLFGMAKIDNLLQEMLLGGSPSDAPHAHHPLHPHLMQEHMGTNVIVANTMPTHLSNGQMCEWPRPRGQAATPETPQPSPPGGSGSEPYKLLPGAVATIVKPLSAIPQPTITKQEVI
CSN inh – blocks human CSN-mediated cullin deneddylation; inhibition, % at 12.5 µM; Purified CSN, SCF-Nedd8-OG deneddylation, fluorescence polarization; AID 651999; 360,000 compounds, 0.38% hits; Q92905;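 active = pattern-corrected inhibition above about 35%, with an unprinted fluorescence ratio check between 0.5 and 1.5, limit read from the data, passing the limit was not always enough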;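 note: 0% = enzyme with substrate and 100% = substrate without enzyme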
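Test system: purified human Csn5 enzyme expressed in HEK293T cells. Amount: 0.24 nM enzyme. Reagent: SCFSkp2-Nedd8OG substrate at 10 nM final. Schedule: 90 min incubation of compound, enzyme and substrate at room temperature. Detection: fluorescence polarization. Read-out: % inhibition of substrate cleavage by Csn5.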
TPT1 inh confirm – confirmation of Candida albicans TPT1 inhibitors; AID 2149; recombinant caTPT1, fluorescence polarization, RNase T1 coupled; inhibition, % at 5 µM; shares compounds with TPT1 inh; 2,400 compounds, 74% hits;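 active = inhibition above the primary screen limit, the mean inhibition of all tested compounds plus 3 SD, cut at about 25% in these data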
RNase T1 inh – counter-screen for TPT1 inhibitors: inhibitors of Aspergillus oryzae RNase T1 | RNase T1 cleavage, fluorescence polarization, 1536-well | 2,400 compounds, 83% hits | inhibition, % at 5 µM | shares compounds with TPT1 inh;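 active = inhibition above the solvent-only control well mean plus 3 SD, limit set per screening run, cut at about 23% in these data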;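 note: plate controls were DMSO wells with enzyme for no effect and wells without RNase T1 for full effect; inhibitors block cleavage so intact labeled substrate keeps polarization high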
Target sequence (P00651 whole entry, looked up): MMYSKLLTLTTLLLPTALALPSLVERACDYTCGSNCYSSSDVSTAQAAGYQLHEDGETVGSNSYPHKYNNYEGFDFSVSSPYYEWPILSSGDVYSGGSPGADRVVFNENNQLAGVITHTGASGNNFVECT
Starred values were filed as active, the others as inactive; . = no result shown; + = active, no number.

SMILES	Rpn11 inh	TPT1 inh	NadD block	PP1 inh	HNF4A DNA FP	CSN inh	TPT1 inh confirm	RNase T1 inh
CC1(C)O[C@@H]2[C@H](O1)[C@@H](COS(=O)(=O)O)O[C@H]2n1cc(Br)c(=O)[nH]c1=O	6.2	.	0.2	.	1.1	-2.7	.	.
CCCc1c(C(=O)N/N=C/c2ccc(OC)c(OCc3ccccc3)c2)nnn1-c1nonc1N	-1.6	-4.0	12.0	-1.8	-3.5	4.2	.	.
NC1=NC(=O)/C(=C/c2cccs2)S1	0.0	0.8	1.7	0.8	-0.1	-2.2	.	.
CN(C)c1ccc(/C=C2\N=C(C(C)(C)C)OC2=O)cc1	.	117.4*	-0.9	0.9	11.3	20.4	128.5*	139.8*
CN1CCc2c(sc3c2C(=O)NC(c2ccccc2)N3)C1 (centres undefined)	17.0	27.3*	-4.6	-2.3	-0.8	5.8	31.2*	44.5*
CC(C)c1cc(=O)oc2c3c4c(cc12)CCCN4CCC3	1.3	28.8*	1.5	3.7	12.6	2.1	32.0*	41.3*
CC(C)(C)c1ccc(OCCC(=O)Nc2ccc(N3CCOCC3)cc2N2CCOCC2)cc1	3.1	-0.5	-5.4	-3.7	3.3	4.3	.	.
CCOc1ccc(S(=O)(=O)N2CCC(C(=O)NCc3ccncc3)CC2)cc1	-9.1	-2.7	-1.5	-1.2	0.3	-3.7	.	.
CC(=C/c1ccccc1)/C=N/NC(=O)c1nnn(-c2nonc2N)c1CN1CCC(C)CC1	-2.8	1.9	6.5	8.6	0.5	-4.2	.	.
O=C(C[n+]1cc(Br)cc2ccccc21)c1ccccc1	.	39.9*	4.3	2.7	25.8	14.4	48.0*	63.6*
COc1ccc(CN(C)CC(=O)NC(C)c2ccccc2)c(OC)c1 (centres undefined)	-6.0	98.7*	-4.4	-4.8	2.7	3.2	7.6	9.6
CCCN(CCC)C1=N/C(=C\c2ccco2)C(=O)N1c1ccccc1	11.9	26.3*	-6.9	4.7	1.9	15.4	15.4	21.8*
COc1ccc(O)c(C(=O)c2cc(C#N)c(=O)n(-c3ccc(Cl)cc3)c2)c1	.	48.0*	-2.8	-2.0	28.9	35.7*	61.7*	59.7*
Nc1c(C(=O)c2ccccc2)sc2nsc(SCCN3CCOCC3)c12	.	57.7*	-3.2	-2.3	33.5	13.1	63.0*	72.2*
O=C(N/N=C/c1cc(Br)cc(Br)c1O)c1cccc(N2CCCC2=O)c1	.	54.1*	33.3*	3.6	8.3	0.4	67.7*	73.4*
O=c1c2ccccc2c(/C=N/NS(=O)(=O)c2ccccc2)c(O)n1-c1ccccn1	.	106.2*	0.6	-3.6	119.8	79.7*	62.1*	78.4*
COc1ccc(CN2C(=O)c3ccccc3C(/C=N/OCc3ccc(Cl)cc3)C2=O)cc1 (centres undefined)	8.7	42.9*	15.9	9.5	1.7	-2.9	64.7*	74.9*
O=C(O)Cc1sc(NCCc2ccccc2)nc1-c1ccc(F)cc1	14.1	26.9*	6.1	-0.7	5.6	31.9	1.7	7.6
CCSC1=NSC2=NC(=O)/C(=C\c3coc4ccccc4c3=O)C(=N)N12	8.6	55.2*	8.6	1.1	51.5	-65.6	1.8	14.3
COc1ccc(C2=NNC(c3cc(Cl)cc4c3OCOC4)C2)c(O)c1 (centres undefined)	.	36.5*	.	3.2	.	.	18.7	27.6*
O=C1[C@@H]2Cc3c([nH]c4ccccc34)C(c3ccccc3)N2C(=O)CN1CCO (some centres undefined)	5.6	0.9	-0.6	-2.0	2.0	2.9	.	.
COc1ccc2cc(C(=O)C3CCCN(C(=O)C4=NN(C)C(=O)CC4)C3)ccc2c1 (centres undefined)	7.5	-1.4	-0.7	-10.4	0.6	-1.4	.	.
CCOc1ccc(S(=O)(=O)NCC(=O)NC2CCCCC2)cc1	-2.0	.	1.0	-4.4	3.1	-0.9	.	.
Cc1cc(C)c2c(n1)sc1c(O)cc(=O)[nH]c12	14.6	2.0	0.2	6.2	-3.0	-5.0	.	.
CC1CCN(CCCN2C(=O)C3C(C(=O)Nc4ccc(Cl)cc4)C4C=CC3(O4)C2C(=O)NC2CCCCC2)CC1 (centres undefined)	7.1	0.8	-8.9	-2.9	0.9	-0.9	.	.
SMILES	Rpn11 inh	TPT1 inh	NadD block	PP1 inh	HNF4A DNA FP	CSN inh	TPT1 inh confirm	RNase T1 inh
CCN(CC)c1ccc(C=C2C(=O)OC3(CCCCC3)OC2=O)cc1	.	101.2*	4.8	0.5	9.7	25.5	166.0*	155.6*
CC(=O)Nc1ccc(N=Cc2c(O)c(C(=O)Nc3ccccc3)cc3ccccc23)cc1	.	120.8*	.	-3.5	.	.	109.4*	107.4*
CC(=O)Nc1ccc(C23CC4CC(CC(C4)C2)C3)cc1	4.3	-1.1	-1.3	3.4	6.7	4.4	.	.
CC(=Cc1ccccc1)C=C1SC(=S)N(CCCC(=O)Nc2ccc(C(=O)O)cc2)C1=O	15.9	.	28.8	.	6.2	13.8	.	.
CCOc1ccc(C(=O)NCC(=O)NCC(c2ccc(OC)cc2)N2CCOCC2)cc1OCC (centres undefined)	-2.5	-1.7	3.7	-3.1	2.3	2.8	.	.
CCN1CCc2c(sc(NC(=O)c3ccc(S(=O)(=O)N(C)c4ccccc4)cc3)c2C(=O)NC)C1	-33.3	133.1*	1.9	3.8	27.1	19.3	149.9*	145.2*
O=C(O)c1ccc(N/N=C/c2cc3cc4c(cc3nc2Cl)OCCO4)cc1	21.1	26.8*	-1.1	1.5	4.5	4.5	37.7*	47.9*
COc1ccc(C(=O)Nc2ccccc2C(=O)NC2CC2)c(OC)c1OC	0.4	.	5.7	.	0.2	-1.7	.	.
N=c1c(S(=O)(=O)c2ccccc2)cc2c(=O)n3ccccc3nc2n1Cc1ccco1	12.9	26.3*	15.7	12.1	-1.8	26.1	8.9	17.1
COc1cc(/C=C2/C(=O)ON=C2C)cc(Cl)c1O	24.5	41.6*	-6.0	-3.3	1.1	7.1	100.6*	112.6*
CCCc1nnc(NC(=O)C23CC4CC(CC(C4)C2)C3)s1	-11.5	.	-4.7	.	3.1	2.8	.	.
CCCCC(=O)N/N=C/c1ccc(-c2ccc([N+](=O)[O-])cc2)o1	12.6	13.0	-7.4	-0.5	2.5	1.2	.	.
N#CC1=CN(Cc2ccccc2)C=C(/C=N/Nc2ccccc2)C1	34.3	25.5*	27.7	-4.6	10.8	14.8	14.3	24.6*
C#CCOCCOCCOCCNc1nc(N2CCN(C(=O)Cn3cc(CCCN=C(N)N)nn3)CC2)nc(N2CCN(C(=O)[C@H]([C@@H](C)CC)n3cc(CCCCN)nn3)CC2)n1	8.1	-1.9	-7.5	-3.0	5.5	3.5	.	.
